Only some compounds are listed: those with a hit (about 4.8% of all), similar ones and a draw of the others.
UCH37 DUB inh – human UCH37 deubiquitinating enzyme inhibition. Q9Y5K5. purified proteasome/UCH37, Ub-AMC cleavage fluorescence. inhibition, % (concentration not given with the values). hit rate 0.33% among 330,000. AID 588478;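 active = mean inhibition over replicate wells above about 20%, limit read from the data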;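 also: 0% = compound-free wells with enzyme and 100% = wells lacking proteasome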
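Assay system: Proteasome-bound UCH37. Buffer or medium: pH 7.4 Tris-HCl (50 mM) with ovalbumin, ATP-MgCl2, DTT. Incubation: 30 min preincubation with enzyme, 25 min cleavage at room temperature. Measured by: fluorescence, ex 355 nm, em 460 nm. Read-out basis: percent inhibition. Control set: wells without proteasome as full block, compound-free enzyme plus substrate as uninhibited.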
PAFAH2 FP inh – PAFAH2 (human) inhibition | inhibition, % at 3.39 µM | AID 492956 | Q99487 | hit rate 0.99% among 340,000 | recombinant PAFAH2, FP-rhodamine activity probe, fluorescence polarization;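 active = inhibition above the mean over all tested compounds plus 3 SD, cut at about 30% in these data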;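 also: inhibitors block probe labeling of enzyme so polarization drops; 0% = enzyme with DMSO and 100% = wells lacking PAFAH2 protein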
GRIN3A LBD mod – NR3A (human) ligand-binding domain modulation | NR3A LBD differential scanning fluorimetry, Tm shift; 0% = protein alone, 100% = glycine-bound protein | Tm shift relative to glycine control, % at 25 µM | hit rate 2.5% among 340,000;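 active = melting temperature shift of at least 10% of the positive control shift, at one fixed dose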
PAFAH1B2 inh – PAFAH1B2 (human) inhibition | P68402 | recombinant PAFAH1B2, FP-rhodamine activity probe, fluorescence polarization | inhibition, % at 3.39 µM | hit rate 1.2% among 340,000 | AID 492953;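 active = inhibition above the mean of all tested compounds plus 3 SD, cut at about 24% in these data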;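 also: 0% = enzyme with DMSO and 100% = wells lacking PAFAH1B2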
pPAFAH FP inh – pPAFAH (human) enzyme inhibition. Q13093. AID 463082. hit rate 1.5% among 330,000. recombinant pPAFAH, FP-rhodamine probe fluorescence polarization. inhibition, % at 3.39 µM;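 active = inhibition above the mean inhibition across the screen plus 3 SD, cut at about 25% in these data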;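 also: inhibitors block binding of the rhodamine activity-based probe so polarization drops; 0% = enzyme with DMSO and 100% = wells lacking pPAFAH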
Target sequence (Q13093 whole entry, looked up): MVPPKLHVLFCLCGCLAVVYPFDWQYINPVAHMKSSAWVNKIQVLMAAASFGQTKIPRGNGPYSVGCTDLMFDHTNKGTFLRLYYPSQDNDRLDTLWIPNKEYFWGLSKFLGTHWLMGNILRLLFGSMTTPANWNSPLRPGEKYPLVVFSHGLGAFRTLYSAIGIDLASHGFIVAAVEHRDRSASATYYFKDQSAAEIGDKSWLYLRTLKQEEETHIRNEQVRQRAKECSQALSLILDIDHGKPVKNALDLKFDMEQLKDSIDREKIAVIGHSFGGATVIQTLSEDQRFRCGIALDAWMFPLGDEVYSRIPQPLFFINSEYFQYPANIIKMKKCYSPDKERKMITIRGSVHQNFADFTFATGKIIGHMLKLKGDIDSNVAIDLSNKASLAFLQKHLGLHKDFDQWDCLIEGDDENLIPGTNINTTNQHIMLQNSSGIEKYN
PAFAH1B3 FP inh – blocks human PAF acetylhydrolase 1B catalytic subunit 3 | AID 492972 | Q15102 | inhibition, % at 3.39 µM | hit rate 0.28% among 340,000 | recombinant PAFAH1B3, FP-rhodamine probe, fluorescence polarization;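 active = inhibition above the screen-wide average of all tested compounds plus 3 SD, cut at about 25% in these data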;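 also: 0% = enzyme with DMSO only and 100% = wells lacking PAFAH1B3 protein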
Starred values were filed as active, the others as inactive; · = not tested or not shown.

SMILES | UCH37 DUB inh | PAFAH2 FP inh | GRIN3A LBD mod | PAFAH1B2 inh | pPAFAH FP inh | PAFAH1B3 FP inh
COC(=O)c1ccc(C=NOCC(=O)NCCc2ccc(OC)c(OC)c2)cc1 | 2 | · | · | · | · | ·
CCCCCC(=O)Nc1cccc(C2=NOC3(C2)C[C@H](C(N)=O)N(C(=O)[C@H]2CCC(=O)N2)C3)c1 (stereo not given in full) | 0 | -4 | 12* | -1 | 6 | 5
CCOc1ccc(NC(=O)CCc2c(C)nn(-c3ccc(N4CCCCC4)nn3)c2C)cc1 | 4 | 4 | 14* | -1 | 5 | -4
CCOc1cc(C=NNc2ccc([N+](=O)[O-])cc2)ccc1OCC(=O)Nc1ccc(C)c(C)c1 | -2 | · | · | · | · | ·
O=C(NN=Cc1cc(Br)ccc1O)c1ccncc1 | 5 | · | · | · | · | ·
O=C(NC1CC1)C1=C[C@@H](C2CC2)C[C@@H](OCCCCO)O1 | 23* | -5 | 1 | 0 | 0 | 11
Cc1ccc(C(=O)O)cc1-c1ccc(/C=C2/NC(=O)N(c3ccccc3)C2=O)o1 | · | 20 | 0 | 9 | 29* | 12
N=c1n(Cc2ccc(Cl)cc2)c2ccccc2n1CC(O)COc1ccccc1 (stereo not given) | 3 | 1 | -2 | 3 | -4 | 1
Cc1c(C(=O)NNC(=S)Nc2ccc(S(N)(=O)=O)cc2)oc2ccccc12 | 18 | 2 | 6 | 9 | 28* | 14
N#C/C(=C/c1ccc2c(c1)OCO2)C(=O)NCCc1c[nH]c2ccccc12 | 5 | -3 | 9 | 6 | 10 | 2
COC(=O)c1ccc(NC(=O)CSC2=NC(=O)C(c3ccccc3)C(=O)N2)cc1 (stereo not given) | 6 | 1 | 12* | 1 | 11 | 1
COc1cc(C=NNC(=O)c2ccncc2)ccc1OC(=O)c1cccc(F)c1 | 4 | · | · | · | · | ·
COC(=O)NN=C(CCC(=O)O)c1cccs1 | 1 | · | · | · | · | ·
COc1ccccc1NC(=O)/C(=C/c1cccc([N+](=O)[O-])c1)c1ccccc1 | 2 | 0 | 11* | 0 | 3 | 1
Cn1nc(-c2ccc(Cl)cc2)cc1NC(=O)Nc1ccccc1 | 2 | 0 | 26* | -1 | -1 | 2
S=c1[nH]nc(-c2ccccc2Cl)n1Cc1ccccc1 | 3 | 2 | -1 | 27* | 8 | -2
O=C(CSc1nnc(-c2ccccc2)n1-c1ccccc1)c1ccc[nH]1 | 6 | -2 | -6 | 13 | 8 | 4
O=C(NCCCNCc1ccccc1)C(=NO)c1ccccc1 | 1 | · | · | · | · | ·
Cc1c([N+](=O)[O-])cc(C(=O)Nc2ccc3ncccc3c2)cc1[N+](=O)[O-] | 1 | 5 | 2 | 4 | 1 | -4
CC1(C)N([O-])C(c2ccccc2)=C[N+](=O)C1(C)C | 8 | 4 | 681* | -3 | 1 | 3
Cc1c(-c2cccc(Cl)c2)nc2ccccc2c1C(=O)OCC(=O)Nc1ccc2c(c1)OCO2 | 1 | -28 | 21* | -6 | 3 | -10
Nc1c(S(=O)(=O)c2cccc(Cl)c2)c2nc3ccccc3nc2n1/N=C/c1ccc(O)c(O)c1 | · | · | · | · | 71* | ·
O=C(C=Cc1ccccc1)c1cc(Br)ccc1O | 2 | -3 | 9 | 4 | · | 4
Cc1oc(C(=O)O)cc1COc1cccc2cccnc12 | -1 | 22 | 1 | 9 | 28* | 16
Clc1cccc(-c2csc(Nc3cccnc3)n2)c1 | 2 | 5 | 29* | -4 | 13 | 2
SMILES | UCH37 DUB inh | PAFAH2 FP inh | GRIN3A LBD mod | PAFAH1B2 inh | pPAFAH FP inh | PAFAH1B3 FP inh
O=C1NC(=Nc2cccc(O)c2)S/C1=C\c1cccc([N+](=O)[O-])c1 | 3 | 4 | 13* | 9 | 23 | 9
Cc1cc(C)cc(OCC(=O)Nc2ccc(CN3CCCCC3)cc2)c1 | 4 | -2 | 0 | 0 | 8 | 0
COc1cc(/C=N/NC(=O)c2nnn(-c3nonc3N)c2C(C)C)ccc1O | · | -7 | 30* | -1 | 0 | 9
CC1(C)CC(=O)C(C=Nc2cccnc2N=CC2=C(O)CC(C)(C)CC2=O)=C(O)C1 | 2 | · | · | · | · | ·
COc1cccc(C(=S)N2CCOCC2)c1OS(=O)(=O)c1ccc(Cl)cc1 | 5 | -2 | 0 | -3 | 27* | 11
CC(C)CC(=O)ON=C1C(=O)N(c2ccccc2)c2ccccc21 | 3 | · | · | · | · | ·
COc1ccc(CCN(C)C(=O)c2ccc(S(=O)(=O)Nc3ccccc3C)cc2)cc1OC | 1 | · | 0 | · | 25* | ·

Bioassay records from PubChem BioAssay.
